From PubChem BioAssay
In the library only some 0.74% were active in any assay of this set; here they are far more common.
RGS4-Gao reg – human RGS4-Galphao interaction regulation; P09471; hit rate 0.33% among 220,000; Multiplexed bead flow cytometry, RGS4-Galphao binding; actives lie on both sides; binding response (% of control), % at 10 µM; AID 1415; in the data active means binding response below about 49% or above about 150%; inactive means in between;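 further: fluorescent Galphao activated with aluminum fluoride binding bead-coupled RGS4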
Target sequence (P09471 whole entry, looked up): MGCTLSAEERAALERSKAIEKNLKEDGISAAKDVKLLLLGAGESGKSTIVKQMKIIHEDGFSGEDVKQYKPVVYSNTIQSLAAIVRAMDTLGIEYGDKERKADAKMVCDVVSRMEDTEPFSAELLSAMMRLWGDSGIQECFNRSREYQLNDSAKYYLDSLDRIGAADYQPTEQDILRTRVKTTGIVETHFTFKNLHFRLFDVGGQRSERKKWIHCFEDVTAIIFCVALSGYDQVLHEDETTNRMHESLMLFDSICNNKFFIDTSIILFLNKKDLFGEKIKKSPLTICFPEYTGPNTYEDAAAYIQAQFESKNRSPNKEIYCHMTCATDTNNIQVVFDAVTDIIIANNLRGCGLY
RGS16-Gao – regulators of human RGS16-Galphao interaction | O15492+P09471 | bead-based flow cytometry RGS16-Galphao binding, fluorescence; actives lie on both sides | binding response (% of control), % at 10 µM | hit rate 0.38% among 220,000 | AID 1441;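 further: Galphao activated by GDP with aluminum fluoride before binding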
RGS8-Gao – regulators of human RGS8-Galphao interaction; hit rate 0.34% among 220,000; multiplexed bead flow cytometry, RGS8-Galphao binding; actives lie on both sides; P09471; response (percent of control binding), % at 10 µM; in the data active means response below about 60% or above about 140%; inactive means in between;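 further: Galphao activated as the GDP aluminium fluoride complex binding bead-coupled RGS8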
RGS7-Gao – regulators of human RGS7-Galphao interaction; Multiplexed bead flow cytometry, RGS7-Galphao binding; actives lie on both sides; binding response (% of control), % at 10 µM; hit rate 0.35% among 220,000; AID 1439; in the data active means binding response below about 49% or above about 150%; inconclusive means no clear call, values can overlap the other calls; inactive means in between;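 further: fluorescent Galphao held in activated GDP-AlF4 state binding bead-coupled RGS7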
Calb biofilm kill – mixture kills Candida albicans biofilm cells; C. albicans biofilm persisters + clotrimazole, fluorescence viability; primary screen in compound mixtures of four per well; inhibition, % at 7.6 µM; hit rate 0.02% among 120,000; AID 1242;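 active means inhibition above 30.3% in the primary screen of four-compound pools, then above 30% when the compound was retested; inconclusive means passed the primary limit but could not be retested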;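 further: compounds exposed to preformed 24 h biofilms for 48 h; 0% = untreated biofilm control and 100% = clotrimazole plus chlorhexidine kill blank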
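System: C. albicans CAF4-2 wild-type biofilms; Medium: RPMI/MOPS medium, pH 7.0; Reagent: Clotrimazole, 50 µg/mL; Times: biofilm formation 24 h, compound exposure 48 h, 37 °C; Detection: 2-h Alamar Blue fluorescence, 535/590 nm excitation/emission; Evaluation: percent inhibition of biofilm viability.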
RGS4-Gao HTS – RGS4-Galphao interaction regulator (human); shares compounds with RGS16-Gao; multiplexed bead flow cytometry, RGS–Galpha-o binding; RGS4–Galpha-o binding response, % at 10 µM; hit rate 99% among 1,600;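 further: fluorescently labeled Galpha-o bound to GDP with aluminium fluoride binding biotinylated RGS beads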
Target sequence (P09471 whole entry, looked up): as above
Target sequence (P49798 whole entry, looked up): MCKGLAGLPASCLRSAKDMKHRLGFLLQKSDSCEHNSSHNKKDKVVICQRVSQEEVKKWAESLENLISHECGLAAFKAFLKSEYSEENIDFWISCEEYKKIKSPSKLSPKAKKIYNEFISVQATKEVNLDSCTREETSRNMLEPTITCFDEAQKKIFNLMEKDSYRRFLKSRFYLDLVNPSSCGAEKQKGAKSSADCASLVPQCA
Avidin counter – interferes with biotinylated probe binding to avidin beads; streptavidin beads, fluorescein-biotin binding, flow cytometry; shares compounds with RGS16-Gao; AID 1783; inhibition, % at 10 µM; 1,700 tested, under 10 active;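 active means inhibition above 50%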;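 further: median green fluorescence of gated singlet beads compared with DMSO control wells; 0% = DMSO wells and 100% = complete loss of bead fluorescence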
RGS8-Gao single – RGS8-Galphao interaction regulation, single point confirmation. bead-based flow cytometry RGS8-Galphao binding, fluorescence; actives lie on both sides. binding response (% of control), % at 10 µM. shares compounds with RGS16-Gao. hit rate 3% among 1,700; in the data active means binding response below about 72% or above about 130%; inactive means in between;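 further: Galphao activated as GDP AlF4 complex before binding bead RGS8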
RGS7-Gao single – confirmation of regulators of human RGS7-Galphao interaction; shares compounds with RGS16-Gao; bead-based flow cytometry RGS7-Galphao binding; actives lie on both sides; response (percent of control binding), % at 10 µM; hit rate 7.8% among 1,700; AID 1837; in the data active means response below about 75% or above about 130%; inactive means in between;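 further: fluorescent Galphao activated with GDP and aluminum fluoride binding bead-coupled RGS7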
RGS16-Gao single – confirmation of regulators of human RGS16-Galphao interaction | AID 1838 | shares compounds with RGS16-Gao | response (% of control binding), % at 10 µM | hit rate 4% among 1,700 | bead-based flow cytometry, RGS16-Galphao binding; actives lie on both sides; in the data active means response below about 74% or above about 130%; inactive means in between;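 further: Galphao activated as the GDP aluminium fluoride complex binding bead-coupled RGS16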
RGS4-Gao confirm – RGS4-Galphao interaction regulation, single point confirmation; shares compounds with RGS16-Gao; RGS4-Galphao binding, multiplexed bead flow cytometry; actives lie on both sides; binding response (% of control), % at 10 µM; hit rate 4% among 1,700; AID 1840; in the data active means binding response below about 74% or above about 130%; inactive means in between
RGS19-Gao single – confirmation of regulators of human RGS19-Galphao interaction; shares compounds with RGS16-Gao; bead-based flow cytometry RGS19-Galphao binding; actives lie on both sides; response (percent of control binding), % at 10 µM; hit rate 5% among 1,700; AID 1841; in the data active means response below about 50% or above about 160%; inactive means in between;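 further: 100% = no compound control and 0% = blank background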
* hit, by the source's call; i = inactive; ? = inconclusive; · = no result shown; + = active, no number; [ ] = another dose, or the depositor's remark. Unless noted, how the calls were made is not given here.

SMILES | RGS4-Gao reg | RGS16-Gao | RGS8-Gao | RGS7-Gao | Calb biofilm kill | Avidin counter | RGS8-Gao single | RGS7-Gao single | RGS16-Gao single | RGS4-Gao confirm | RGS19-Gao single | others
O=S(=O)(Nc1cccc(-c2nc3cccnc3s2)c1)c1ccc2c(c1)CCCC2 | 104 | 101 | 103 | 105 | 19 | · | · | · | · | · | ·
COc1ccc(NC(=O)CC2SC(=Nc3ccccc3)NC2=O)c(OC)c1 (stereo unspecified) | 100 | 93 | 100 | 99 | · | · | · | · | · | · | ·
O=C1CCC(C(=O)Nc2ccccc2N2CCOCC2)=NN1 | 99 | 101 | 101 | ? | 22 | · | · | · | · | · | ·
COc1ccccc1N1CCN(S(=O)(=O)c2ccc3c4c(cccc24)C(=O)N3)CC1 | 118 | 117 | 108 | 114 | · | · | · | · | · | · | ·
Cc1ccc(C2=N/C(=C/N3CCOCC3)C(=O)O2)cc1 | 92 | 53 | 86 | 93 | · | · | · | · | · | · | ·
CC(OC(=O)CC(NC(=O)c1ccccc1Cl)c1ccccc1)C(=O)Nc1cccc(Cl)c1Cl (stereo unspecified) | 97 | 57 | 85 | 98 | 6 | · | · | · | · | · | ·
COc1ccccc1-c1c(C)nn2c(N3CCC(C)CC3)cc(C)nc12 | 17* | 11* | 22* | ? | 16 | 0 | 111 | 112 | 111 | 111 | 101
CCOC(=O)C(NC(=O)c1ccccc1)=C(C)C | 103 | 103 | 104 | 102 | · | · | · | · | · | · | ·
N#Cc1cccc(C(c2nnnn2Cc2ccccc2)N2CCCC2)c1 (stereo unspecified) | 102 | 107 | 102 | 107 | · | · | · | · | · | · | ·
CCOc1ccc2nc3c(cc2c1)CN(CCCO)C(=NCCOC)S3 | -8.3* | -10* | 7.0* | -5.5* | · | i | 97 | 93 | 99 | 97 | 92
COc1ccccc1/C=C\C=N\n1c(-c2ccc(Cl)cc2)n[nH]c1=S | 88 | 7.8* | 58* | 93 | 14 | -2 | 92 | 75* | 82 | 82 | 51 | RGS4-Gao HTS=88*
O=C(COC(=O)[C@@H]1CC(O)CN1S(=O)(=O)c1ccc2c(c1)OCCO2)NCc1ccc(F)cc1 (stereo partly specified) | 95 | 93 | 101 | ? | 20 | · | · | · | · | · | ·
Cn1c(=O)c2c(nc(N3CCc4ccccc4C3)n2Cc2ccccc2F)n(C)c1=O | 100 | 102 | 102 | 100 | · | · | · | · | · | · | ·
Cc1ccc2[nH]c3c(c2c1)CC/C(=C/c1ccccc1)C3=O | 113 | 129 | 96 | 214*[activator] | · | 4 | 94 | 94 | 93 | 97 | 97 | RGS4-Gao HTS=113*
COC(=O)c1ccc(OC(=O)CCc2cc(OC)c(OC)c(OC)c2)cc1 | 106 | 103 | 108 | 106 | 3 | · | · | · | · | · | ·
O=C(COC(=O)CCOc1ccccc1)Nc1ncc(Cl)cc1Cl | 97 | 97 | 104 | 99 | 14 | · | · | · | · | · | ·
COc1ccccc1N1CCN(S(=O)(=O)c2ccc3c4c(cccc24)C(=O)N3C)CC1 | -21* | -19* | 16* | -3.9* | · | 1 | 101 | 104 | 103 | 104 | 104
O=c1[nH]c(=O)n(Cc2ccco2)c2c1C(C(F)(F)F)(C(F)(F)F)N=C(c1ccc(F)cc1)N2 | 98 | 98 | 106 | 104 | · | · | · | · | · | · | ·
CC(=O)Nc1ccccc1C(=O)C(=O)Nc1ccc(C)c(C)c1 | 110 | 251*[activator] | 127 | 109 | 18 | -1 | 100 | 107 | 104 | 105 | 88 | RGS4-Gao HTS=110*
CCNc1ccc(C(=O)OCC(=O)N(Cc2ccccc2)C(C)(C)C)cc1[N+](=O)[O-] | 95 | 99 | 99 | 98 | 7 | · | · | · | · | · | ·
CCN(CC)C(=O)CSc1nc(O)cc(=O)n1CC | 126 | 113 | 97 | 166*[activator] | · | · | · | · | · | · | · | RGS4-Gao HTS=126*
CCCOC(=S)NC(=O)c1sc2ccccc2c1Cl | · | · | · | · | · | 0 | 103 | 105 | 103 | 105 | 99
CN(C)C(=O)NC(Nc1ccc(Cl)cc1Cl)C(Cl)(Cl)Cl (stereo unspecified) | 71 | 17* | 56* | 67 | · | 2 | 95 | 89 | 89 | 89 | 92 | RGS4-Gao HTS=71*
CN(C)S(=O)(=O)N1C(=O)c2ccccc2C1=O | 101 | 97 | 101 | ? | 21 | · | · | · | · | · | ·
COC(=O)C(NC(=O)c1ccccc1)=C(C)C | 101 | 107 | 101 | 110 | · | · | · | · | · | · | ·
SMILES | RGS4-Gao reg | RGS16-Gao | RGS8-Gao | RGS7-Gao | Calb biofilm kill | Avidin counter | RGS8-Gao single | RGS7-Gao single | RGS16-Gao single | RGS4-Gao confirm | RGS19-Gao single | others
O=C(NC(=S)NCCOCc1ccc(Cl)cc1)c1cccnc1 | 89 | 16* | 67 | 93 | 9 | -2 | 99 | 87 | 96 | 92 | 100 | RGS4-Gao HTS=89*
O=C(NN=C1CCCCCC1)c1ccc(Br)o1 | 115 | 327*[activator] | 141*[activator] | 120 | 10 | -1 | 113 | 116 | 115 | 111 | 124 | RGS4-Gao HTS=115*
CC1(C)Cc2c(sc3c2c(=N)n(Cc2ccco2)c(=O)n3Cc2ccc(F)cc2)CO1 | 98 | 94 | 98 | 97 | · | · | · | · | · | · | ·
Cc1noc(C)c1S(=O)(=O)NC1CCN(Cc2ccccc2)CC1 | 108 | 183*[activator] | 121 | 106 | · | · | · | · | · | · | · | RGS4-Gao HTS=108*
CC(C)N(NC(=O)c1cccc2ccccc12)C(C)C | 144 | 175*[activator] | 151*[activator] | 147 | 10 | 1 | 102 | 103 | 98 | 100 | 103 | RGS4-Gao HTS=144*
COc1ccc(-c2c(C#N)c(C)nc3c2C(=O)c2ccccc2-3)cc1 | 101 | 100 | 103 | 98 | · | · | · | · | · | · | ·
Nc1n[nH]c(N)c1N=Nc1ccc(Cl)cc1Cl | 53 | 82 | 72 | 46* | 13 | -1 | 99 | 98 | 99 | 100 | 88 | RGS4-Gao HTS=53*
CC(C)OCCCn1c(SCC(=O)N2CCc3ccccc32)nc2ccccc2c1=O | 99 | 100 | 101 | 99 | 8 | · | · | · | · | · | ·
CCN1CCN(C(=O)C2CCC(CNS(=O)(=O)c3ccccc3)CC2)CC1 (stereo unspecified) | · | · | · | · | · | 4 | 102 | 105 | 108 | 108 | 103
Cc1ccc(C2C(C#N)=C(N)N(c3ncn[nH]3)C3=C2C(=O)CC(C)(C)C3)cc1 (stereo unspecified) | 89 | 54 | 86 | 94 | · | · | · | · | · | · | ·
COc1ccc(NC(=O)Cn2nnc(-c3ccc(CN4CCOCC4)cc3)n2)c(OC)c1 | 149 | 170 | 145*[activator] | 129 | · | -4 | 105 | 106 | 106 | 105 | 98 | RGS4-Gao HTS=149*
CCCc1cc(-c2nc(-c3ccc(Br)cc3)cs2)ccn1 | 83 | -6.4* | 68 | 76 | 14 | -1 | 101 | 97 | 98 | 99 | 105 | RGS4-Gao HTS=83*
